pEC50: −log10 of the molar value.
What was measured:
[1] = Stability in 25 mM phosphate buffer assessed as hydrolysis half life at pH 7.3; format: physicochemical; settings: for half-life: phosphate buffer; for t1/2: buffer
[2] = system: Human immunodeficiency virus 1; experiment: Antiviral activity against HIV1 in human CEM cells; format: functional, organism-based; settings: Human immunodeficiency virus 1, CCRF-CEM
Procedure, shortened: (§1)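 CEM/0 cells at 4 × 10⁵ cells/mL infected with HIV-1 or HIV-2 (ROD, stocks from infected MT-4 supernatants) at ~100 CCID₅₀/mL, mixed 1:1 with serial compound dilutions. Giant cell formation scored microscopically after 4-5 days.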

[3] = (§2) Stability in human CEM cell extract assessed as hydrolysis half life at pH 6.9; format: ADME, CCRF-CEM; settings: CEM cell extract
[4] = system: Human immunodeficiency virus 2; experiment: Antiviral activity against HIV2 ROD in human CEM cells; format: functional, organism-based, CCRF-CEM; procedure, shortened: as §1
[5] = system: Human immunodeficiency virus 2; experiment: Antiviral activity against HIV2 ROD in thymidine kinase deficient human CEM cells; format: functional, organism-based, CCRF-CEM
Procedure, shortened: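 Thymidine kinase-deficient CEM/TK⁻ cells at 4 × 10⁵ cells/mL infected with HIV-2 ROD at ~100 CCID₅₀/mL, then mixed 1:1 with compound dilutions. Microscopic scoring of giant cell formation at 4-5 days. EC50 is the mean of two to three independent experiments.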

[6] = (§3) Cytotoxicity against human CEM cells; format: cell-based, CCRF-CEM; settings: CEM cells
Procedure, shortened: (§4)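 Wild-type CEM cells exposed to test compound dilutions. Value reported as 50% cytotoxic concentration.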

Serum = experiment: Stability in human serum assessed as hydrolysis half life at pH 6.8; format: ADME, cell-free
Procedure, shortened: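 Human serum at 50%, diluted with phosphate buffered saline to pH 6.8. Triester conversion followed over time and hydrolysis half-life derived.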

CCRF-CEM [7] = experiment: as §2; format: ADME; settings: ccrf-cem
CCRF-CEM [8] = experiment: as §3; format: cell-based; settings: ccrf-cem; procedure, shortened: as §4
[9] = Human immunodeficiency virus 2, ROD, CCRF-CEM

Row | SMILES | half-life [1] [h] | pEC50 [2] | half-life [3] [h] | pEC50 [4, 9] | pEC50 [5, 9] | CC50 [6] [nM] | t1/2 [1] [h] | t1/2 (Serum) [h] | t1/2 (CCRF-CEM [7]) [h] | pEC50 ([4]; ccrf-cem) | CC50 (CCRF-CEM [8]) [nM] | pEC50 ([5]; ccrf-cem)
1 | COC(=O)CNC(=O)CCc1ccc2c(c1)COP(=O)(OC[C@@H]1C=C[C@H](n3cc(C)c(=O)[nH]c3=O)O1)O2 (some centres not stated) | 6.5 | 5.70 | 4.5 | 5.80 | 5.40 | 220000 | – | – | – | – | – | –
2 | COC(=O)[C@@H](C)NC(=O)CCc1ccc2c(c1)COP(=O)(OC[C@@H]1C=C[C@H](n3cc(C)c(=O)[nH]c3=O)O1)O2 (some centres not stated) | 5 | 6.40 | 6.2 | 6.40 | 5.38 | 61000 | – | – | – | – | – | –
3 | Cc1cn([C@H]2C=C[C@@H](COP3(=O)OCc4cc(CCC(=O)N[C@@H](C)C(=O)OC(C)(C)C)ccc4O3)O2)c(=O)[nH]c1=O (some centres not stated) | 5.7 | 6.52 | 6.8 | 6.40 | 5.42 | 53000 | – | – | – | – | – | –
4 | Cc1cn([C@H]2C=C[C@@H](COP3(=O)OCc4cc(CCC(=O)O)ccc4O3)O2)c(=O)[nH]c1=O (some centres not stated) | 13 | 6.85 | – | 6.10 | 4.30 | 74000 | – | – | – | – | – | –
5 | Cc1cn([C@H]2C=C[C@@H](COP3(=O)OCc4cc(CCC(=O)N5CCC[C@H]5C(=O)OCc5ccccc5)ccc4O3)O2)c(=O)[nH]c1=O (some centres not stated) | 6.1 | 6.15 | 0.4 | 5.96 | 4.68 | 46000 | – | – | – | – | – | –
6 | Cc1cn([C@H]2C=C[C@@H](COP3(=O)OCc4cc(CCC(=O)NCC(=O)OCc5ccccc5)ccc4O3)O2)c(=O)[nH]c1=O (some centres not stated) | 6.2 | 6.51 | 4.8 | 6.33 | 6.40 | 75000 | – | – | – | – | – | –
7 | COC(=O)[C@@H]1CCCN1C(=O)CCc1ccc2c(c1)COP(=O)(OC[C@@H]1C=C[C@H](n3cc(C)c(=O)[nH]c3=O)O1)O2 (some centres not stated) | 7.9 | 5.89 | 1.1 | 5.80 | 5.55 | 182000 | – | – | – | – | – | –
8 | COC(=O)[C@H](C)NC(=O)CCc1ccc2c(c1)COP(=O)(OC[C@@H]1C=C[C@H](n3cc(C)c(=O)[nH]c3=O)O1)O2 (some centres not stated) | 6.4 | 6.10 | 1.1 | 6.15 | 5.60 | 152000 | – | – | – | – | – | –
9 | Cc1cn([C@H]2C=C[C@@H](COP3(=O)OCc4cc(CCC(=O)N[C@@H](C)C(=O)O)ccc4O3)O2)c(=O)[nH]c1=O (some centres not stated) | 12 | 6.30 | 7 | 6.40 | 5.39 | 77000 | – | – | – | – | – | –
10 | Cc1cn([C@H]2C=C[C@@H](COP3(=O)OCc4cc(CCC(=O)N[C@@H](C)C(=O)OCc5ccccc5)ccc4O3)O2)c(=O)[nH]c1=O (stereo in doubt; form 1) | – | – | – | – | – | – | 4.5 | 4.4 | 0.5 | 6.52 | 48000 | –
11 | Cc1cn([C@H]2C=C[C@@H](COP3(=O)OCc4cc(CCC(=O)N[C@@H](C)C(=O)OCc5ccccc5)ccc4O3)O2)c(=O)[nH]c1=O (stereo in doubt; form 2) | – | – | 0.5 | – | – | – | 8.8 | 1.3 | – | – | 61000 | 6.00
12 | Cc1cn([C@H]2C=C[C@@H](COP3(=O)OCc4cc(CCC(=O)N[C@@H](C)C(=O)OCc5ccccc5)ccc4O3)O2)c(=O)[nH]c1=O (stereo in doubt; form 3) | 6.4 | 6.52 | – | 6.40 | – | – | – | – | – | – | 23000 | 6.52
13 | Cc1cn([C@H]2C=C[C@@H](CO)O2)c(=O)[nH]c1=O [STAVUDINE] | – | 6.32 | – | 6.20 | 4.32 | 234000 | – | – | – | – | – | –

From ChEMBL document CHEMBL1140176, “Intracellular trapping of cycloSal-pronucleotides: modification of prodrugs with amino acid esters” (J Med Chem, 2008)
